From PMC12102734 (Protein Science : A Publication of the Protein Society, 2025)
Each block holds one molecule with its values, some of them ahead of it. mca = not defined here

Key:
[1] = biological target: T1, Sm20S β5 subunit (Schistosoma mansoni, UniProt A0A5K4F079); experiment: Concentration-response assay, purified Sm20S, Suc-LLVY-amc substrate; assay type: biochemical; conditions: 500 nM inhibitor
T1 sequence (A0A5K4F079 63-264): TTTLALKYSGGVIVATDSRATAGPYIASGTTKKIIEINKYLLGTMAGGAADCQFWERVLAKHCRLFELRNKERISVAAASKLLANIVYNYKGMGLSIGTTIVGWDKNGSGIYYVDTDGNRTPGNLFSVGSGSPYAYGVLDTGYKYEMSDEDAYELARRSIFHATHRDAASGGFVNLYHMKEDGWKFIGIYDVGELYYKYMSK
Summary of the method: (§1)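 Sm20S purified from adult worm homogenate by 30%/60% ammonium sulfate precipitation, gel filtration and DEAE anion exchange. Test compound was 3-fold serially diluted in DMSO, then diluted 250-fold into 20 mM Tris-HCl pH 7.5, 0.02% SDS with 20 nM enzyme. After 15 min preincubation, an equal volume of 20 μM substrate was added: Z-LLE-amc (β1), Boc-LRR-amc (β2) or Suc-LLVY-amc (β5). Read at RT for 2 h every 2 min. Max velocity over eight reads, normalized to 0.1% DMSO control, four-parameter logistic fit.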

[2] = biological target: T2, Sm20S β2 subunit (Schistosoma mansoni, UniProt G4VSW3); experiment: Concentration-response assay, purified Sm20S, Boc-LRR-amc substrate; assay type: biochemical; conditions: for inhibition at 0.5 µM: 2 h, read-out: reduction of β2 activity (Boc-LRR-amc)
T2 sequence (G4VSW3 39-281): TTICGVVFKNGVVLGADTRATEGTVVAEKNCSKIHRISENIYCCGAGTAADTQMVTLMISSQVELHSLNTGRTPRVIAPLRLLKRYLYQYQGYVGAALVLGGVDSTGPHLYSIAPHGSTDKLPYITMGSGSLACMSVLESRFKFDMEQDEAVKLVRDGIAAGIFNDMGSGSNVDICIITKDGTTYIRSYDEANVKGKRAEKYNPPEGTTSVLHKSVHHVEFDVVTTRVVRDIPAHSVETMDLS
Summary of the method: as §1

[3] = test system: 20S proteasome β5 subunit (single-step enriched extracts); experiment: Proteasome inhibition in three Schistosoma species, β5 substrate Ac-FNKL-amc; assay type: biochemical, S. mansoni, S. haematobium, S. japonicum; conditions: for inhibition of β5 activity, three Schistosoma species: extracts pre-incubated 1 h with 500 nM inhibitor; for reduction of β5 activity, across three Schistosoma species: 250 nM inhibitor
Summary of the method: (§2)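 Extracts of S. mansoni, S. haematobium and S. japonicum adults were enriched by 30%/60% ammonium sulfate precipitation. Extracts (S. haematobium 0.625 μg/μL; others 1.25 μg/μL) were preincubated 1 h with 500 nM test compound (one also at 250 nM) or 0.125% DMSO. An equal volume of substrate was then added: 20 μM β1 or β2 mca/K(dnp) substrate, or 40 μM β5 Ac-FNKL-amc. Read at 24°C, triplicate wells.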

[4] = biological target: T3, Sm20S β1 subunit (Schistosoma mansoni, UniProt G4V926); experiment: Concentration-response assay, purified Sm20S, Z-LLE-amc substrate; assay type: biochemical
T3 sequence (G4V926 1-225): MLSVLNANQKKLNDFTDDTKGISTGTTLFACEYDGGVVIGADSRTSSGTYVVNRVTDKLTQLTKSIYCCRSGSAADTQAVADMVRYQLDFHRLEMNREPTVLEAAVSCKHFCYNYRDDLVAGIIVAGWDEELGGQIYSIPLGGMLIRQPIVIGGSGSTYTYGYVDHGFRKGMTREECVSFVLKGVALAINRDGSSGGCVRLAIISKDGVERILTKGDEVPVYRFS
Summary of the method: as §1

[5] = biological target: T3, Sm20S β1 subunit; experiment: Inhibition of purified Sm20S, caspase-3 substrate mca-VDQMDGW-K; assay type: biochemical; conditions: 100 nM inhibitor, 10 μM substrate
[6] = biological target: T2, Sm20S β2 subunit; experiment: Inhibition of single-step enriched Sm20S, mca-FnKRR-K; assay type: biochemical
Summary of the method: (§3)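 Single-step enriched Sm20S: S. mansoni extract precipitated with ammonium sulfate (30% then 60% saturation, 60 min each on ice), resuspended in 100 mM Tris-HCl pH 7.5, 100 μM E-64, and concentrated on a 100 kDa filter. Assay buffer contained pepstatin, E-64 and AEBSF. Extract was incubated with test compound 1 h at RT, and cleavage of internally quenched mca/K(dnp) substrates was read at 24°C (ex/em 320/400 nm). Technical triplicates, curve fitting.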

[7] = test system: 20S proteasome β1 subunit (single-step enriched extracts); experiment: Proteasome inhibition in three Schistosoma species, β1 substrate mca-VDQMDGW-K; assay type: biochemical, S. mansoni, S. haematobium, S. japonicum
Summary of the method: as §2

[8] = test system: Sm20S; assay type: biochemical, Schistosoma mansoni; conditions: purified Sm20S
Summary of the method: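 Purified Sm20S at 10 nM was given 2-fold serial dilutions of each substrate and fluorescence was read at 24°C. Ex/em was 360/460 nm for amc and 320/400 nm for mca substrates. Ranges were 2–500 μM for the β1 pair and 6.25–500 μM for the β2 pair. Relative activity was normalized to the rate at 500 μM (β1 pair), 500 μM Boc-LRR-amc vs 31.25 μM mca-FnKRR-K(dnp) (β2), and 100 μM (β5 pair). Technical triplicates.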

[9] = biological target: T3, Sm20S β1 subunit; experiment: Inhibition of single-step enriched Sm20S, mca-VDQMDGW-K; assay type: biochemical
Summary of the method: as §3

[10] = test system: 20S proteasome β2 subunit (single-step enriched extracts); experiment: Proteasome inhibition in three Schistosoma species, β2 substrate mca-FnKRR-K; assay type: biochemical, S. mansoni, S. haematobium, S. japonicum; conditions: extracts pre-incubated 1 h with 500 nM inhibitor
Summary of the method: as §2

- inhibition of β5 activity (Suc-LLVY-amc) [1]: strongly inhibited
- inhibition of β2 activity with old substrate Boc-LRR-amc ([2]; 10 μM inhibitor): completely inhibited
- inhibition at 0.5 µM [2]: ~35%
- reduction of β1 activity (Z-LLE-amc) ([4]; 500 nM inhibitor, purified Sm20S): strongly inhibited
- inhibition of mca-VDQMD*GW-K(dnp) hydrolysis by Sm20S [5]: inhibited
- inhibition of β2 activity with new substrate mca-FnKRR-K(dnp) ([6]; 10 μM inhibitor): did not inhibit
- reduction of β2 activity ([6]; up to 5 μM inhibitor): No reduction
Molecule: CC(C)C[C@H](NC(=O)[C@H](Cc1ccccc1)NC(=O)c1cnccn1)B(O)O [BTZ, bortezomib]
- inhibition of β5 activity, three Schistosoma species [3]: preferentially inhibited
- inhibition of β1 activity, three Schistosoma species ([7]; extracts pre-incubated 1 h with 500 nM inhibitor): preferentially inhibited

Molecule: Ac‐FNKL‐amc
- cleavage rate relative to Suc-LLVY-amc ([8]; both substrates at 25 μM, β5): ~ 4 fold
- substrate concentration at which cleavage is maximal ([8]; β5 substrate): 25 µM

Molecule: C[C@@]12OC(=O)[C@]1([C@@H](O)[C@@H]1C=CCCC1)NC(=O)[C@@H]2CCCl [MZB, marizomib]
- reduction of β5 activity, across three Schistosoma species [3]: complete inactivation

Molecule: mca‐VDQMDGW‐K(dnp)‐NH2 (mca-VDQMDGW-{K(dnp)-NH2}; reading uncertain; also: printed as mca‐VDQMDGW‐K(dnp)‐NH2)
- cleavage efficiency relative to LLE-amc ([8]; between 16 and 250 μM substrate, β1): ~ 2 fold

Molecule: Boc‐LRR‐amc
- cleavage by Sm20S over substrate concentration range ([8]; 6.25-500 μM substrate, β2): steadily increased across the entire concentration range

Molecule: CCCCCC(=O)N[C@@H](Cc1c[nH]c2ccccc12)C(=O)N[C@@H](Cc1c[nH]c2ccccc12)C(=O)N[C@@H](Cc1ccccc1)C(=O)[C@@]1(C)CO1 [CP‐17]
- reduction of β5 activity, across three Schistosoma species [3]: > 90%
- reduction in β1 activity, across three Schistosoma species ([7]; 250 nM inhibitor): little inhibition

- inhibition of β1 activity with new substrate mca-VDQMDGW-K(dnp) ([9]; 10 μM inhibitor, single-step enriched Sm20S): only partially inhibitory
- inhibition at 5 µM ([9]; read-out: inhibition of β1 subunit): 15%
- inhibition of β5 activity (Suc-LLVY-amc) [1]: strongly inhibited
- inhibition at 0.5 µM [2]: ~40%
- inhibition of β1 activity with old substrate Z-LLE-amc ([4]; 10 μM inhibitor): fully inhibited
- inhibition at 0.5 µM ([4]; 2 h, read-out: reduction of β1 activity (Z-LLE-amc)): ~40%
Molecule: CC(C)C[C@H](NC(=O)[C@H](CCc1ccccc1)NC(=O)CN1CCOCC1)C(=O)N[C@@H](Cc1ccccc1)C(=O)N[C@@H](CC(C)C)C(=O)[C@@]1(C)CO1 [CFZ, carfilzomib]
- inhibition of β2 activity, three Schistosoma species [10]: inhibited β5 and β2 more than β1
- inhibition of β5 activity, three Schistosoma species [3]: inhibited β5 and β2 more than β1
